# Test results taken from publication PMC4503343 (Molecular pharmacology, 2013).
# Like-named read-outs stand apart in the source and are kept apart here.
# Key:
# [1] = target: T1, human P-gp Q132R (Homo sapiens, UniProt P08183, Q132R); assay: Continuous monitoring of rh123 zero trans efflux, Q132R mutant; format: cell-based; conditions: mean ± S.D.
# Summary of the method: (§1)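 HEK293 cells, with endogenous P-gp knocked down by lentiviral shRNA and puromycin selection, were transiently transfected with hexa-His human P-gp mutants. Cells were loaded with 0.53 μM rh123 (final) in DMEM pH 7.8 for 30 min at 37°C, chilled and washed, then effluxed into 37°C DMEM pH 7.4. Flow cytometry ran 5 min at 37°C (488/534 nm). Exponential-fit k was normalized to MRK16 surface staining. n≥3.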
# [2] = target: human P-gp Q773R (Homo sapiens, UniProt P08183, Q773R); assay: Continuous monitoring of rh123 zero trans efflux, Q773R mutant; format: cell-based; conditions: mean ± S.D.
# Summary of the method: as §1
# [3] = target: human P-gp Q773R/Y950F/Y953F (Homo sapiens, UniProt P08183, Q773R/Y950F/Y953F); assay: Continuous monitoring of rh123 zero trans efflux, Q773R/Y950F/Y953F mutant; format: cell-based; conditions: expressed at the surface
# Summary of the method: as §1
# [4] = target: human P-gp wild-type (Homo sapiens, UniProt P08183); format: cell-based
# Sequence of human P-gp wild-type (P08183 whole entry): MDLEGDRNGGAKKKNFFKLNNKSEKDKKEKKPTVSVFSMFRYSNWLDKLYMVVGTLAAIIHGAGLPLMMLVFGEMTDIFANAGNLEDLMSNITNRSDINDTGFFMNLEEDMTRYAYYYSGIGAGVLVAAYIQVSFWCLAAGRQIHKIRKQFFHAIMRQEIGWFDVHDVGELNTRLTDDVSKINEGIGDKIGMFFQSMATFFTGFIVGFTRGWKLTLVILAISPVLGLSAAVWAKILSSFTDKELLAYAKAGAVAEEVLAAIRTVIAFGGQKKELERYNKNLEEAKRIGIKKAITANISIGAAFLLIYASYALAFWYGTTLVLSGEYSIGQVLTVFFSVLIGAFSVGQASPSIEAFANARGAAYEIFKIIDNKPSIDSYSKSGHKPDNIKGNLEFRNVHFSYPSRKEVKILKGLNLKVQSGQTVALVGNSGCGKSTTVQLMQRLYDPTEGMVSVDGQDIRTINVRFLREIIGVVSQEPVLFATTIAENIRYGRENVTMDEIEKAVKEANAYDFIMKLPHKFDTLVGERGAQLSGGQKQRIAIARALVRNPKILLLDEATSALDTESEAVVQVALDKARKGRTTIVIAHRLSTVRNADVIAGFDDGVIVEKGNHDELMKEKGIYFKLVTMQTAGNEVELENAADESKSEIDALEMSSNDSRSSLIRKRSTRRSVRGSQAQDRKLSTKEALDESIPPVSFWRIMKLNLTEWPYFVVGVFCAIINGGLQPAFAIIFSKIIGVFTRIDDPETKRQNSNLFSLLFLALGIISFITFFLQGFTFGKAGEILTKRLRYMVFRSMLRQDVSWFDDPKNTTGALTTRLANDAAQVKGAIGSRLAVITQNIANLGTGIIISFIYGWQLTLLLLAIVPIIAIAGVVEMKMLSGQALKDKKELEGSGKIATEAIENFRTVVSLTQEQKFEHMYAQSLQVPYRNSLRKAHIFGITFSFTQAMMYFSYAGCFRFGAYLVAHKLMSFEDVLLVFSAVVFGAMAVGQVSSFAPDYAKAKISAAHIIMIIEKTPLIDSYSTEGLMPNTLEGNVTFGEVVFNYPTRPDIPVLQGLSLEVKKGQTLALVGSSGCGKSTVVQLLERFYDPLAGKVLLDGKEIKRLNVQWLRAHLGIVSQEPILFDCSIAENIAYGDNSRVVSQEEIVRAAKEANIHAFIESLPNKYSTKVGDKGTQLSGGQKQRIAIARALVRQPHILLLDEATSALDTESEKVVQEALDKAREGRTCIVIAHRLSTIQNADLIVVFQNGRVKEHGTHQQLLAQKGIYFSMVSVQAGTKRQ
# [5] = target: human P-gp Y950F (Homo sapiens, UniProt P08183, Y950F); assay: Inhibition of rh123 efflux, Y950F mutant; format: cell-based
# [6] = target: human P-gp Y953F (Homo sapiens, UniProt P08183, Y953F); assay: Inhibition of rh123 efflux, Y953F mutant; format: cell-based
# Sequence of human P-gp Y953F (P08183 whole entry Y953F): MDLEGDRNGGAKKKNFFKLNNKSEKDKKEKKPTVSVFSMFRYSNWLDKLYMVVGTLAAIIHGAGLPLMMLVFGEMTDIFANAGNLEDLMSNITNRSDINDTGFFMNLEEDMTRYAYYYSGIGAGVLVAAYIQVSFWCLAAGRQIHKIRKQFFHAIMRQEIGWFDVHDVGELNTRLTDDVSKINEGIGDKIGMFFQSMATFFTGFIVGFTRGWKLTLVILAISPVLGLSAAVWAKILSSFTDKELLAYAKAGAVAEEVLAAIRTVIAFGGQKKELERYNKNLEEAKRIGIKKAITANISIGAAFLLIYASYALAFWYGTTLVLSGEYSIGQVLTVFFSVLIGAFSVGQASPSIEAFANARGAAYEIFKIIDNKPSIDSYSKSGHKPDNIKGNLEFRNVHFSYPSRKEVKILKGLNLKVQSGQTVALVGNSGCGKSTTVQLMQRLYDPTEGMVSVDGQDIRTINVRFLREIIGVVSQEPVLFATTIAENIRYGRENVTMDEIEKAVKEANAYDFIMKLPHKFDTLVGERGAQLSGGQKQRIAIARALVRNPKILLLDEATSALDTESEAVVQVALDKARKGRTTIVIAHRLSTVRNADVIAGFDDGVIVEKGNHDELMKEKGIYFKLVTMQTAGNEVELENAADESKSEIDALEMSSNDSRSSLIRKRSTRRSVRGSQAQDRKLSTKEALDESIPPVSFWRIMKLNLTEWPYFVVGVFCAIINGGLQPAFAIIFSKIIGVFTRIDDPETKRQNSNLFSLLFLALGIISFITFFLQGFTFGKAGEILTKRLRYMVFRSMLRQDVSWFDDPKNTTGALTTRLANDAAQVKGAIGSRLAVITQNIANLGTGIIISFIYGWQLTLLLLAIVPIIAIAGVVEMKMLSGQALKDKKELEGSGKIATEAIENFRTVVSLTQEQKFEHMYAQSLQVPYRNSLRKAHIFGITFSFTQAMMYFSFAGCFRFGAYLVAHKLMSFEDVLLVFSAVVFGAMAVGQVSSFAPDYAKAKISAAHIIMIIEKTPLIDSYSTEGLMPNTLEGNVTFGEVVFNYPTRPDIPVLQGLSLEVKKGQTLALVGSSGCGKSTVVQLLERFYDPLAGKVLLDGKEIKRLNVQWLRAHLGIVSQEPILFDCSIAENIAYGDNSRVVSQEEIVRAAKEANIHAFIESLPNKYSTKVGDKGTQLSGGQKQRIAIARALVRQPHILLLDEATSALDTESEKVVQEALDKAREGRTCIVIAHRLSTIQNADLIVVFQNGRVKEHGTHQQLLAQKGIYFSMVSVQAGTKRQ
# [7] = target: human P-gp Y950F/Y953F (Homo sapiens, UniProt P08183, Y950F/Y953F); assay: Inhibition of rh123 efflux, Y950F/Y953F double mutant; format: cell-based
# [8] = target: T1, human P-gp Q132R; assay: Inhibition of rh123 efflux, Q132R mutant; format: cell-based; conditions: for fold difference in IC50 values for wild-type protein and the Q132R mutant: Q132R mutant vs wild-type
# [9] = target: human P-gp Q132R/Y953F (Homo sapiens, UniProt P08183, Q132R/Y953F); assay: Inhibition of rh123 efflux, Q132R/Y953F mutant; format: cell-based; conditions: for fold higher IC50 value than the Q132R mutation: Q132R/Y953F mutant vs Q132R
# Sequence of human P-gp Q132R/Y953F (P08183 whole entry Q132R/Y953F): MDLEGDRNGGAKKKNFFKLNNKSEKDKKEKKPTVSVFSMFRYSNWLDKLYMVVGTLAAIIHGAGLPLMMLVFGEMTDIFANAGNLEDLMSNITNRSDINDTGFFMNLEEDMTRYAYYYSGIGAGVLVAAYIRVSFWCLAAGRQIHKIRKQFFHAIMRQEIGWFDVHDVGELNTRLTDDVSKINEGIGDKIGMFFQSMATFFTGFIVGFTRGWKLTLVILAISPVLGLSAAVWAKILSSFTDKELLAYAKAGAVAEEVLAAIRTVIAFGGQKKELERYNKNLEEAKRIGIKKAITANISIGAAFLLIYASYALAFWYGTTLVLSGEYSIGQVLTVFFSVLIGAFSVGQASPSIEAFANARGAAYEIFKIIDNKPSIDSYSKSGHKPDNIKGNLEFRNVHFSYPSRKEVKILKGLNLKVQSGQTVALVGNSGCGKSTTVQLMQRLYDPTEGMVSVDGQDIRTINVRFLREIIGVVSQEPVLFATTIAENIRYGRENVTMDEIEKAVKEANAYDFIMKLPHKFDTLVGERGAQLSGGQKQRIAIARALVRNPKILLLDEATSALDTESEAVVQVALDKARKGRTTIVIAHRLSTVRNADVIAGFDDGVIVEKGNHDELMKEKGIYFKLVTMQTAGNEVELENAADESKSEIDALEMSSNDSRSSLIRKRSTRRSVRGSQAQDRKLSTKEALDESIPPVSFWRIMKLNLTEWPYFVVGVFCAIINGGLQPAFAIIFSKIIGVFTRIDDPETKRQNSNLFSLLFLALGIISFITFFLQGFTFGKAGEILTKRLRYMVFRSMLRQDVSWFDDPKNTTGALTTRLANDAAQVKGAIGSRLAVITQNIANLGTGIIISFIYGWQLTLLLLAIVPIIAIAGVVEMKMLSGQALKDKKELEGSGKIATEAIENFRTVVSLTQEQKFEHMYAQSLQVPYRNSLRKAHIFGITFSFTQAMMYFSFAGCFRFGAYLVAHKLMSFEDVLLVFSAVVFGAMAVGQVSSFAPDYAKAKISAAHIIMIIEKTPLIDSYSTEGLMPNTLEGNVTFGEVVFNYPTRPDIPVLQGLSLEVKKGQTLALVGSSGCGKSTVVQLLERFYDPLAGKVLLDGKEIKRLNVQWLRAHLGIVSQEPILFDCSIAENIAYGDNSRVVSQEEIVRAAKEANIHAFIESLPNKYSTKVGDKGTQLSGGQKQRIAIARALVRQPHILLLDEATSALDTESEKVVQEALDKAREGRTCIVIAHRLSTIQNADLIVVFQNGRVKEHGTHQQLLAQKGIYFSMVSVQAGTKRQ
# [10] = tested on: human P-gp Q132R/Y950F/Y953F; assay: Inhibition of rh123 efflux, Q132R/Y950F/Y953F triple mutant; format: cell-based; conditions: in the Q132R background
# [11] = pKa and protonated fraction of propafenone analogs; format: physicochemical; conditions: at intracellular pH, estimated from pKa
# [12] = ref Ecker et al., 1999; cited from earlier work
# [13] = target: human P-gp Q132R/Y950F (Homo sapiens, UniProt P08183, Q132R/Y950F); assay: Inhibition of rh123 efflux, Q132R/Y950F mutant; format: cell-based
# T1 sequence (P08183 whole entry Q132R): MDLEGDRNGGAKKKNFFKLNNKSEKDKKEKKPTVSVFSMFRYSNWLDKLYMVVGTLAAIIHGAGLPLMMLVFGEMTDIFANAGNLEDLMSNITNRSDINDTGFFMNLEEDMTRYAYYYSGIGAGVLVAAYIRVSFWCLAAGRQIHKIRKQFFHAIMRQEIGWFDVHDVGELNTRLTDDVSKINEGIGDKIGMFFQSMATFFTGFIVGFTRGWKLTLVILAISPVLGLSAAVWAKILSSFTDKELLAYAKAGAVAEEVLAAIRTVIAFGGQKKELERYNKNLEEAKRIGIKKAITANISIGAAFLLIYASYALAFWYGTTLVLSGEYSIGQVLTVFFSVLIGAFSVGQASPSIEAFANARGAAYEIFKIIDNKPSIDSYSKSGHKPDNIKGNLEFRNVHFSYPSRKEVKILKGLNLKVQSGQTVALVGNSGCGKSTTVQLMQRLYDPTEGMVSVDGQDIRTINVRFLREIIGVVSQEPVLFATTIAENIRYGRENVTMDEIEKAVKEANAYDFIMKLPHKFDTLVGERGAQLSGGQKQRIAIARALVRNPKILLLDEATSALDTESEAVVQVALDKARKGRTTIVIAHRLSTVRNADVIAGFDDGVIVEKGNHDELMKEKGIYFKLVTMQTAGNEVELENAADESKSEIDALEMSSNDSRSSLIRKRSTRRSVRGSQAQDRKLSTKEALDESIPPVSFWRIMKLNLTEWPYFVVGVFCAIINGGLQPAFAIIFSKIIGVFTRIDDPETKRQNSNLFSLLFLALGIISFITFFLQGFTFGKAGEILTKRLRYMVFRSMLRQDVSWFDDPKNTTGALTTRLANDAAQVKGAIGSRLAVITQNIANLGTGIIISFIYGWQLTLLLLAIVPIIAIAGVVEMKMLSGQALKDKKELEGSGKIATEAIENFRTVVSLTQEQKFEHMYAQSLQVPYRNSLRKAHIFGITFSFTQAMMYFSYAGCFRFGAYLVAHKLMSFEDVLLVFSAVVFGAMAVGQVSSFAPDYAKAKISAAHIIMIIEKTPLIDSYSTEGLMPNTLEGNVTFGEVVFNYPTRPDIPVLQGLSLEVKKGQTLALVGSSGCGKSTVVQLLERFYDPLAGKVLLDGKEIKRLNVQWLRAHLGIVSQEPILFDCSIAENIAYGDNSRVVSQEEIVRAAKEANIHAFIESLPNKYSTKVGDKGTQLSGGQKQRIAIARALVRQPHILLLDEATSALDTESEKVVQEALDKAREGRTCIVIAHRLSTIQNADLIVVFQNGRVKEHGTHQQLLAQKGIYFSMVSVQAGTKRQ
SMILES,IC50 [4],IC50 [5],IC50 [6],IC50 [7],IC50 [8],fold difference in IC50 values for wild-type protein and the Q132R mutant [8],fold higher IC50 value than the Q132R mutation [9],fold change in IC50 [10],percentage of protonated (charged) species [11],pKa [12],other results
"COC(=O)c1ccccc1-c1c2ccc(=N)cc-2oc2cc(N)ccc12 [rh123, rhodamine123]",,,,,,,,,,,rh123 efflux (fractional transport rate) [1]: 75% ± 11%; rh123 efflux (fractional transport rate) [2]: 37% ± 8%; rh123 efflux [3]: no rh123 efflux was detectable
"O=C(CCc1ccccc1)c1ccccc1OCC(O)CN1CCN(c2ccc(F)cc2)CC1 (stereo not drawn) [GPV031, 1-(2-(3-(4-(4-fluorophenyl)piperazin-1-yl)-2-hydroxypropoxy)phenyl)-3-phenylpropan-1-one]",0.085 ± 0.022 µM,0.238 ± 0.084 µM,0.287 ± 0.109 µM,0.63 ± 0.087 µM,0.521 ± 0.183 µM,at least 3 fold,2.1 fold,2.7 fold,60–70%,7.3,
O=C(CCc1ccccc1)c1ccccc1OCC(O)CN1CCCCC1 (stereo not drawn) [GPV005],,,,,,at least 3 fold,1.5 fold,2.3 fold,> 90%,8.4,"IC50 ([4]; read-out: IC50 for inhibition of rh123 efflux, wild-type P-gp, HEK293 cells, 37°C, mean ± S.D.): 0.518 ± 0.141 µM; IC50 ([5]; read-out: IC50 for inhibition of rh123 efflux, Y950F mutant, HEK293 cells, mean ± S.D.): 1.35 ± 0.229 µM; IC50 ([6]; read-out: IC50 for inhibition of rh123 efflux, Y953F mutant, HEK293 cells, mean ± S.D.): 1.21 ± 0.362 µM; IC50 ([8]; read-out: IC50 for inhibition of rh123 efflux, Q132R mutant, HEK293 cells, mean ± S.D.): 1.41 ± 0.215 µM"
"CCCN(CC(O)COc1ccccc1C(=O)CCc1ccccc1)C(=O)c1ccccc1 (stereo not drawn) [GPV366, N-(2-hydroxy-3-(2-(3-phenylpropanoyl)phenoxy)propyl)-N-propylbenzamide]",2.24 ± 0.391 µM,2.98 ± 0.079 µM,15.9 µM,17.8 µM,1.07 ± 0.282 µM,,3.0 fold,4.9 fold,,,fold change in IC50 relative to wild-type ([6]; Y953F mutant vs wild-type): 7.1 fold; fold change in IC50 relative to wild-type ([7]; Y950F/Y953F mutant vs wild-type): 8 fold; IC50 [13]: 0.966 ± 0.259 µM; IC50 [9]: 3.26 ± 0.965 µM
